Source: ChEMBL document CHEMBL2176925, “Novel ¹⁸F-labeled benzoxazole derivatives as potential positron emission tomography probes for imaging of cerebral β-amyloid plaques in Alzheimer's disease” (J Med Chem, 2012)

Experiments:
Spleen [1] = test: Drug uptake in ddY mouse spleen at 370 kBq/100 ul, iv at 60 mins by gamma-counting analysis; type: ADME, organism-based; settings: in vivo, 1 h
How it was run: (§1)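 Normal male ddY mice (5 weeks, 20−22 g, n = 5) received 370 kBq of tracer in 100 μL saline with 5% EtOH via tail vein. Mice were sacrificed at set times after injection, and organs were excised, weighed and γ-counted against diluted injectate aliquots. Values are %ID per gram, except stomach and intestine as %ID per organ, given as mean ± SD of 5 mice.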

Bone [2] = test: Drug uptake in ddY mouse bone at 370 kBq/100 ul, iv at 30 mins by gamma-counting analysis; type: ADME, organism-based, Bone element; settings: in vivo, 0.5 h; how it was run: as §1
Bone [3] = test: Drug uptake in ddY mouse bone at 370 kBq/100 ul, iv at 2 mins by gamma-counting analysis; type: ADME, organism-based, Bone element; settings: in vivo; how it was run: as §1
Brain [4] = test: Ratio of drug uptake in brain at 2 mins to drug uptake in brain at 60 mins in ddY mouse at 370 kBq/100 ul, iv; type: ADME, organism-based; settings: in vivo
How it was run: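 Tail-vein injection of 370 kBq/100 μL (saline, 5% EtOH) into male ddY mice (5 weeks, 20−22 g, n = 5). Brain excised at 2 and 60 min, weighed and γ-counted against diluted injectate. Uptake is %ID/g, and the ratio is brain at 2 min divided by brain at 60 min.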

Kidney [5] = test: Drug uptake in ddY mouse kidney at 370 kBq/100 ul, iv at 10 mins by gamma-counting analysis; type: ADME, organism-based; settings: in vivo; how it was run: as §1
Brain [6] = test: Drug uptake in wild type C57BL6 mouse brain at 370 kBq/100 ul after 1 hr by thioflavinS-staining method; type: ADME, tissue-based
How it was run: (§2)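 Paraffin sections of brain were used: C57BL6 mice (wild-type, 12 months), human AD (person) and normal human. Sections were deparaffinized through xylene and graded ethanol, then equilibrated 30 min in PBS (0.2 M, pH 7.4). Incubated 1 h at room temperature with tracer, 370 kBq/100 μL, washed 1 min in 50% ethanol and rinsed with water. Imaging plate exposed overnight. Plaques confirmed by thioflavin-S or anti-Aβ1-42 monoclonal immunostaining.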

Stomach [7] = test: Drug uptake in ddY mouse stomach assessed per organ at 370 kBq/100 ul, iv at 10 mins by gamma-counting analysis; type: ADME, organism-based; settings: in vivo; how it was run: as §1
Heart [8] = test: Drug uptake in ddY mouse heart at 370 kBq/100 ul, iv at 2 mins by gamma-counting analysis; type: ADME, organism-based; settings: in vivo; how it was run: as §1
Heart [9] = test: Drug uptake in ddY mouse heart at 370 kBq/100 ul, iv at 10 mins by gamma-counting analysis; type: ADME, organism-based; settings: in vivo; how it was run: as §1
Blood [10] = test: Drug uptake in ddY mouse blood at 370 kBq/100 ul, iv at 2 mins by gamma-counting analysis; type: ADME, organism-based; settings: in vivo; how it was run: as §1
Brain [11] = test: Drug uptake in ddY mouse brain at 370 kBq/100 ul, iv at 30 mins by gamma-counting analysis; type: ADME, organism-based; settings: in vivo, 0.5 h; how it was run: as §1
Brain [12] = test: Drug uptake in healthy human brain at 370 kBq/100 ul after 1 hr by autoradiographic analysis; type: ADME, tissue-based; how it was run: as §2
Spleen [13] = test: Drug uptake in ddY mouse spleen at 370 kBq/100 ul, iv at 30 mins by gamma-counting analysis; type: ADME, organism-based; settings: in vivo, 0.5 h; how it was run: as §1
Brain [14] = test: Drug uptake in ddY mouse brain at 370 kBq/100 ul, iv at 10 mins by gamma-counting analysis; type: ADME, organism-based; settings: in vivo; how it was run: as §1
Brain [15] = test: Drug uptake in healthy human brain at 370 kBq/100 ul after 1 hr by immunohistochemical staining method; type: ADME, tissue-based; how it was run: as §2
Brain [16] = test: Drug uptake in wild type C57BL6 mouse brain at 370 kBq/100 ul after 1 hr by autoradiographic analysis; type: ADME, tissue-based; settings: in vitro; how it was run: as §2
Intestine [17] = test: Drug uptake in ddY mouse intestine at 370 kBq/100 ul, iv at 30 mins by gamma-counting analysis; type: ADME, organism-based; settings: in vivo, 0.5 h; how it was run: as §1
Blood [18] = test: Drug uptake in ddY mouse blood at 370 kBq/100 ul, iv at 30 mins by gamma-counting analysis; type: ADME, organism-based; settings: in vivo, 0.5 h; how it was run: as §1
Bone [19] = test: Drug uptake in ddY mouse bone at 370 kBq/100 ul, iv at 10 mins by gamma-counting analysis; type: ADME, organism-based, Bone element; settings: in vivo; how it was run: as §1
Stomach [20] = test: Drug uptake in ddY mouse stomach assessed per organ at 370 kBq/100 ul, iv at 2 mins by gamma-counting analysis; type: ADME, organism-based; settings: in vivo; how it was run: as §1
Intestine [21] = test: Drug uptake in ddY mouse intestine at 370 kBq/100 ul, iv at 60 mins by gamma-counting analysis; type: ADME, organism-based; settings: in vivo, 1 h; how it was run: as §1
Stomach [22] = test: Drug uptake in ddY mouse stomach assessed per organ at 370 kBq/100 ul, iv at 60 mins by gamma-counting analysis; type: ADME, organism-based; settings: in vivo, 1 h
How it was run: (§3)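 Male ddY mice (5 weeks, 20−22 g, n = 5) received tracer in saline with 5% EtOH, 370 kBq/100 μL, by tail vein. Killed at set times after dosing. Stomach removed, weighed and γ-counted against diluted aliquots of the injected dose. Reported as % injected dose per organ, mean ± SD of 5 mice.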

Brain [23] = test: Drug uptake in ddY mouse brain at 370 kBq/100 ul, iv at 2 mins by gamma-counting analysis; type: ADME, organism-based; settings: in vivo; how it was run: as §1
[24] = Displacement of [125I]IMPY from amyloid beta (1 to 42) fibrils after 2 hrs by gamma-counting analysis
How it was run: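 Competition binding with aggregated Aβ1-42 fibrils (60 nM final) and [125I]IMPY. Inhibitors were tested at 10⁻⁵–10⁻¹⁰ M (in ethanol) in 0.2 M PBS, pH 7.4, 1 mL, for 2 h at 37 °C with shaking. Nonspecific binding was defined with 1 μM IMPY. Bound ligand was collected by GF/B filtration and γ-counted. Ki was derived from IC50 via Cheng–Prusoff.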

[25] = n-Octanol-PBS buffer partition coefficient, log D of the compound at 370 kBq after 3 mins at pH 7.4; type: physicochemical
How it was run: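 For log D, tubes containing n-octanol and PBS were vortexed 3 min at room temperature and centrifuged 5 min at 3000 rpm. Weighed samples of the octanol (100 μL) and buffer (500 μL) layers were counted. Log D is the log of the ratio of counts per gram, octanol to PBS.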

Lung = test: Drug uptake in ddY mouse lung at 370 kBq/100 ul, iv at 10 mins by gamma-counting analysis; type: ADME, organism-based; settings: in vivo; how it was run: as §1
Bone [26] = test: Drug uptake in ddY mouse bone at 370 kBq/100 ul, iv at 60 mins by gamma-counting analysis; type: ADME, organism-based, Bone element; settings: in vivo, 1 h; how it was run: as §1
Blood [27] = test: Drug uptake in ddY mouse blood at 370 kBq/100 ul, iv at 60 mins by gamma-counting analysis; type: ADME, organism-based; settings: in vivo, 1 h; how it was run: as §1
Stomach [28] = test: Drug uptake in ddY mouse stomach assessed per organ at 370 kBq/100 ul, iv at 30 mins by gamma-counting analysis; type: ADME, organism-based; settings: in vivo, 0.5 h; how it was run: as §3
Brain [29] = test: Drug uptake in wild type C57BL6 mouse brain at 40.7 MBq, iv after 30 mins by autoradiographic analysis; type: ADME, organism-based; settings: in vivo, 0.5 h
How it was run: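 Wild-type C57BL6 mice (18 months) received 40.7 MBq tracer iv via the femoral vein in 100 μL saline with 5% EtOH. Decapitated at 30 min, and brains frozen in powdered dry ice. 20 μm sections exposed to an imaging plate for 8 h, then the same sections stained with thioflavin-S.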

Kidney [30] = test: Drug uptake in ddY mouse kidney at 370 kBq/100 ul, iv at 2 mins by gamma-counting analysis; type: ADME, organism-based; settings: in vivo; how it was run: as §1
Spleen [31] = test: Drug uptake in ddY mouse spleen at 370 kBq/100 ul, iv at 10 mins by gamma-counting analysis; type: ADME, organism-based; settings: in vivo; how it was run: as §1

| SMILES | Drug uptake (Spleen [1]) | Drug uptake (Bone [2]) | Drug uptake (Bone [3]) | Ratio (Brain [4]) | Drug uptake (Kidney [5]) | Drug uptake (Brain [6]) | Drug uptake (Stomach [7]) | Drug uptake (Heart [8]) | Drug uptake (Heart [9]) | Drug uptake (Blood [10]) | Drug uptake (Brain [11]) | Drug uptake (Brain [12]) | Drug uptake (Spleen [13]) | Drug uptake (Brain [14]) | Drug uptake (Brain [15]) | Drug uptake (Brain [16]) | Drug uptake (Intestine [17]) | Drug uptake (Blood [18]) | Drug uptake (Bone [19]) | Drug uptake (Stomach [20]) | also measured |
| --- | --- | --- | --- | --- | --- | --- | --- | --- | --- | --- | --- | --- | --- | --- | --- | --- | --- | --- | --- | --- | --- |
| CNc1ccc(-c2nc3cc(OCCOCCOCC[18F])ccc3o2)cc1 | 3.42 % ID/g | 3.74 % ID/g | 3.17 % ID/g | 2.67 | 8.45 % ID/g | Not Active | 2.36 %ID | 8.57 % ID/g | 4.78 % ID/g | 4.76 % ID/g | 4.07 % ID/g | Not Active | 3.92 % ID/g | 4.41 % ID/g | Not Active | Not Active | 23.92 % ID/g | 4.67 % ID/g | 2.32 % ID/g | 1.59 %ID | Drug uptake (Intestine [21]): 23.91 % ID/g; Drug uptake (Stomach [22]): 1.87 %ID; Drug uptake (Brain [23]): 8.12 % ID/g; Ki [24]: 9.3 nM; logD at 0.05 h [25]: 3.09; Drug uptake (Lung): 5.64 % ID/g; Drug uptake (Bone [26]): 5.78 % ID/g; Drug uptake (Blood [27]): 4.87 % ID/g; Drug uptake (Stomach [28]): 1.85 %ID; Drug uptake (Brain [29]): Not Active; Drug uptake (Kidney [30]): 12.88 % ID/g; Drug uptake (Spleen [31]): 4.22 % ID/g |
| CN(C)c1ccc(-c2nc3cc(OCCOCCOCC[18F])ccc3o2)cc1 | 2.25 % ID/g | 1.96 % ID/g | 1.18 % ID/g | 2.5 | 5.18 % ID/g | Not Active | 1.37 %ID | 5.55 % ID/g | 3.52 % ID/g | 3.24 % ID/g | 2.5 % ID/g | Not Active | 2.53 % ID/g | 3.37 % ID/g | Not Active | Not Active | 22.59 % ID/g | 2.84 % ID/g | 1.07 % ID/g | 1.1 %ID | Drug uptake (Intestine [21]): 15.82 % ID/g; Drug uptake (Stomach [22]): 1.41 %ID; Drug uptake (Brain [23]): 5.29 % ID/g; Ki [24]: 3.9 nM; logD at 0.05 h [25]: 3.45; Drug uptake (Lung): 3.64 % ID/g; Drug uptake (Bone [26]): 3.45 % ID/g; Drug uptake (Blood [27]): 3.33 % ID/g; Drug uptake (Stomach [28]): 1.51 %ID; Drug uptake (Brain [29]): Not Active; Drug uptake (Kidney [30]): 8.71 % ID/g; Drug uptake (Spleen [31]): 2.88 % ID/g |
